Only some compounds are listed: those with a hit (about 1.4% of all), similar ones and a draw of the others.
Vif inh – inhibitors of HIV Vif; HEK293T cells, Vif self-association by quenched fluorescence, imaging, 24 h; inhibition, % at 7.49 µM; 340,000 tested, 0.35% active; in the data active means inhibition above about 50%, passing the limit was not always enough; inconclusive means no clear call, values can overlap the other calls; inactive means below about 31%
SR-BI DiI inh – blocks mouse SR-BI lipid uptake from DiI-HDL; Q61009; ldlA[mSR-BI] CHO cells, DiI-HDL uptake fluorescence, 3 h; inhibition, % at 12.5 µM; 320,000 tested, 0.96% active;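 active means mean replicate inhibition of at least 70% and a set share of replicates each scoring 70 or more; inconclusive means meets just one of the two criteria; inactive means fails both criteria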;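 further: 0% = median of neutral control wells and 100% = median of positive control wells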
SR-BI uptake up – activators of SR-BI mediated HDL lipid uptake; activation, % at 12.5 µM; CHO ldlA[mSR-BI] cells, DiI-HDL uptake fluorescence, 3 h; 100 = double the neutral-control signal; 320,000 tested, 0.096% active;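 active means mean replicate activation of at least 60% and every replicate at or above 60%; inconclusive means mean or all-replicate condition met, but not both; inactive means mean below 60% and not all replicates reaching 60%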;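 further: 0% = median plate neutral-control signal and 100% = twice that signal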
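Material – SR-BI-overexpressing, LDLR-lacking CHO cells · Medium – BSA-supplemented, HEPES-buffered Ham's F12, pH 7.4 · Doses – single concentration · Times – compound with DiI-HDL co-incubation, 3 h at 37 °C · Measured by – bottom-read fluorescence, 550/595 nm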
PKA-R2B activ – activators of human PKA-R2B complex | P22694+P31323 | 340,000 tested, 0.079% active | PKA-R2B holoenzyme dissociation, Cy5-IP20 fluorescence polarization; R2B truncated from residue 108, S112A mutant; 0% DMSO only, 100% 113 µM cGMP | activation, % at 11.4 µM;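 active means activation above a cutoff set at the mean over all compounds plus 3 SD, cut at about 18% in these data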;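 further: higher means more holoenzyme dissociation and a rise in polarization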
Target sequence (P31323 whole entry, looked up, other chains not shown, the tested form may be a part): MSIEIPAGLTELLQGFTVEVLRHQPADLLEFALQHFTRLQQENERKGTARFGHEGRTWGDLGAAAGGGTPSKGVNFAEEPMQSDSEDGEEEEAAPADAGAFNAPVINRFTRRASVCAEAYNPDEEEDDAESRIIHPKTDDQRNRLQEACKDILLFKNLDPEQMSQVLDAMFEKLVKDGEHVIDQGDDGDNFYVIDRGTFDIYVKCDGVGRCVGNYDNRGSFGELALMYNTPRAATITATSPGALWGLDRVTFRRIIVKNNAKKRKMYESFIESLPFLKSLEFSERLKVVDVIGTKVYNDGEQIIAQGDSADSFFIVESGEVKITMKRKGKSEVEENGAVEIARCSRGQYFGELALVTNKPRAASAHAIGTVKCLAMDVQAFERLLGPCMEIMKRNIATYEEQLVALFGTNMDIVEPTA
PKA-R1A activ – PKA-R1A complex activation. P00514+P68181. PKA-R1A dissociation, Cy5-IP20 fluorescence polarization; scaled: DMSO 0%, 113 µM cGMP 100%. activation, % at 11.4 µM. 340,000 tested, 0.083% active;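 active means percent activation above the mean of all tested compounds plus 3 SD, cut at about 19% in these data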;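 further: higher means more PKAc released from R1A so a rise in polarization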
R1A FP artifact – counter-screen for PKA-R1A activators: fluorescence polarization artifacts; shares compounds with PKA-R1A activ; Cy5-IP20 peptide alone, fluorescence polarization artifact counterscreen; activation, % at 11.4 µM; 280 tested, 7% active; AID 504799;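 active means mean activation over triplicate runs exceeds the adjusted cutoff derived for the parent primary screen, cut at about 19% in these data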;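 further: no PKA protein present so any polarization rise reflects compound interference; 0% = tracer peptide mix alone and 100% = mix with added PKA catalytic subunit; higher means stronger polarization artifact and likely false positive in parent screen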
PKA-R1A act conf – confirmation of PKA-R1A complex activators; shares compounds with PKA-R1A activ; activation, % at 11.4 µM; Cy5-IP20 fluorescence polarization, PKA-R1A holoenzyme dissociation; AID 504800; 280 tested, 9% active;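 active means mean activation over replicate wells exceeds the adjusted hit threshold taken from the earlier primary screen, cut at about 20% in these data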;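 further: 0% = holoenzyme mix with DMSO only and 100% = cGMP-activated control wells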
The depositor's hits bear a star; ? = inconclusive; / = no result given.

SMILES	Vif inh	SR-BI DiI inh	SR-BI uptake up	PKA-R2B activ	PKA-R1A activ	R1A FP artifact	PKA-R1A act conf
CCOC(=O)c1nnn(-c2ccccc2C#N)c1C	13	/	/	1	20*	-1	-1
COc1ccc(S(=O)(=O)NCc2ccc(F)cc2)cc1OC	-5	2	-2	2	-9	/	/
COc1cc(C(=O)Nc2ccc3c(c2)nc(C)n3C)cc(OC)c1OC	8	10	-10	-1	4	/	/
Cc1ccc(-c2nnc(NC(=O)CCS(=O)(=O)c3ccc(F)cc3)o2)c(C)c1	-1	3	-3	0	6	/	/
COc1cc(NC(=O)c2cccc3c(-c4cnn(C)c4)coc23)cc(OC)c1OC	-10	/	/	/	/	/	/
CC(=O)c1c(C)[nH]c(C(=O)Nc2ccc(C)c(C)c2)c1C	-4	40	-40	2	0	/	/
C/C(=N\NC(N)=O)C1(C)CCCCC1	-1	-11	11	-2	-1	/	/
Nc1ncnc2c(C3OC(CO)C(O)C3O)scc12 (centres undefined)	16	-17	17	-2	3	/	/
CC(C)(C)c1ccc(OCCCC(=O)Nc2nnc(C3CC3)s2)cc1	-15	/	/	2	-2	/	/
COc1ccc(-c2nnn(CC(=O)N(c3cccc(O)c3)C(C)C(=O)NC3CCCC3)n2)cc1OC (centres undefined)	-3	16	-16	-1	0	/	/
CC(=O)NC1(C(F)(F)F)C(=O)Nc2c1c(=O)[nH]c(=O)n2CC(C)C (centres undefined)	-6	-10	10	-12	1	/	/
CCCCS(=O)(=O)N1CCCC(C(=O)Nc2ccc3c(c2)CCC3)C1 (centres undefined)	-6	20	-20	1	19*	0	1
Cc1[nH]n(-c2ccccc2)c(=O)c1N=Nc1cccc(Cl)c1	2	6	-6	-2	3	/	/
O=C(COC(=O)/C=C/c1ccc(F)cc1)Nc1cc(C(F)(F)F)ccc1N1CCOCC1	-1	-23	23	2	2	/	/
Cc1[nH]c(=O)[nH]c(=O)c1S(=O)(=O)NCCc1ccc(S(N)(=O)=O)cc1	5	-16	16	1	3	/	/
COc1ccc(COc2cc(-c3cccc(OC)c3)nc3ccc(NC(C)=O)cc23)cc1	/	33	-33	-8	-3	/	/
COC(=O)C1=CN(c2cccc(Cl)c2)C=C(C(=O)OC)C1c1cccc(OC)c1	-5	-2	2	0	19*	-1	-7
CCc1cc(Cn2nc(-c3ccccc3C)cc2C(=O)O)on1	-4	-12	12	-3	19*	0	-2
CC(C(=O)NCc1ccccn1)c1ccc([N+](=O)[O-])cc1 (centres undefined)	-1	-4	4	0	-6	/	/
O=C(OCc1cn([C@@H]2CN(CC3CCCCC3)[C@@H](c3ccccc3)C[C@H]2O)nn1)c1ccccc1	4	/	/	-16	-12	/	/
CC(=O)Nc1ccc(NC(=O)C(C)OC(=O)CCCOc2ccc(Cl)cc2C)cc1 (centres undefined)	-7	-7	7	-8	13	/	/
CC(C)(C)c1ccc(CC(=O)N2CCC2(C)C(=O)Nc2cccc3c2CCCC3)cc1 (centres undefined)	-6	/	/	/	/	/	/
COc1cccc2cc(-c3nnc(SCC(=O)Nc4cc(C(F)(F)F)ccc4Cl)n3N)oc12	-10	45	-45	8	20*	-2	0
COc1ccc(C)cc1NC(=O)CO/N=C(\N)CC(=O)Nc1ccccc1OC	-7	20	-20	4	20*	3	1
CN(Cc1ccccc1)c1ccc(C(CC(N)=O)NC(=O)c2ccc(Br)cc2)cc1[N+](=O)[O-] (centres undefined)	-2	-1	1	8	25*	19*	19*
SMILES	Vif inh	SR-BI DiI inh	SR-BI uptake up	PKA-R2B activ	PKA-R1A activ	R1A FP artifact	PKA-R1A act conf
CCn1cc([N+](=O)[O-])c(C(=O)Nc2c(C)nn(Cc3cccc(F)c3)c2C)n1	2	-20	20	4	19*	6	3
CCCS(=O)(=O)c1ccc(COC(=O)c2ccc(NC(C)=O)cc2)cc1	2	12	-12	3	22*	0	7
COc1ccc(NC(=O)N(C)C[C@H]2Oc3c(NC(=O)Nc4c(C)noc4C)cccc3C(=O)N([C@H](C)CO)C[C@@H]2C)cc1	/	42	-42	-6	-1	/	/
CCN1C(=O)/C(=C/N(C)C)c2ccccc21	-2	15	-15	6	19*	1	5
CCCCCCCn1c(C)nnc1-c1cnn(C)c1N	-13	-3	3	-2	20*	0	-1
Cc1[nH]c(=O)[nH]c(=O)c1S(=O)(=O)Nc1ccc(S(N)(=O)=O)cc1	21	-19	19	4	20*	0	5
CCOC(=O)C1=NNC(C(=O)c2ccc(OC)cc2)C1c1ccccc1 (centres undefined)	9	-4	4	-6	20*	5	4
CNC(=O)COc1ncnc2scc(-c3ccc(F)cc3)c12	7	-1	1	1	19*	3	5
Cc1cc(NC(=O)CSCC(=O)OCC(=O)Nc2cc(C)c(C)cc2[N+](=O)[O-])no1	/	-5	5	-6	20*	6	10
S=C(NCCc1ccccc1)Nc1c(Cl)cccc1Cl	2	-3	3	6	0	/	/
CC(C(=O)Nc1nc(-c2ccc(F)c(F)c2)cs1)N1C(=O)C2CC=CCC2C1=O (centres undefined)	-3	34	-34	-11	-5	/	/
O=C(NC1CCCCCC1)c1ccc(=O)n(Cc2ccccc2)n1	?	-4	4	5	6	/	/
Cc1ccc(-c2[nH]ncc2/C=N/n2c(COc3ccccc3)nc3ccccc3c2=O)cc1	7	25	-25	-8	7	/	/
CC(C)Oc1cccc(C(=O)NC(=S)Nc2ccccc2N2CCOCC2)c1	-10	42	/	-3	19*	-4	-3
COc1ccc2cc(-c3csc(-c4cccnc4)n3)ccc2c1	15	19	-19	-13	2	/	/
Cc1cccc(NC(=O)c2sc(C)nc2C)c1	-1	-9	9	3	19*	0	1
COc1ccc(/C=C(\C#N)C(=O)OCCNC(=O)c2ccncc2)cc1	/	0	0	10	20*	-1	-2
CN(C)CCNC(=O)c1c(CSc2ccc(Cl)cc2)noc1C(=O)NCc1ccccc1	2	2	-2	2	20*	3	5
COC(=O)C1C(=O)C2=C(CC1C)Nc1ccccc1NC2c1ccc(C)s1 (centres undefined)	2	0	0	-10	-3	/	/
